Converted amounts (≈) assume the structure as drawn.
Assays:
Type in all cases: functional
Streptococcus pyogenes [1] = test: Antibacterial activity against Streptococcus pyogenes ATCC 8668 by agar dilution method
In short: (§1)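 MIC measured by agar dilution on Mueller–Hinton agar. Strains were a reference culture and clinically isolated strains. The pneumococcal isolates were penicillin-susceptible clinical isolates.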

Streptococcus pyogenes [2] = test: Antibacterial activity against Streptococcus pyogenes isolate 3 by agar dilution method; in short: as §1
Staphylococcus aureus [3] = test: Antibacterial activity against methicillin-susceptible Staphylococcus aureus ATCC 29213 by agar dilution method
In short: (§2)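 MIC determined by agar dilution on Mueller–Hinton agar against reference strains.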

Streptococcus pneumoniae [4] = test: Antibacterial activity against penicillin intermediate-resistant Streptococcus pneumoniae isolate I3 by agar dilution method
In short: (§3)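 MIC determined by agar dilution on Mueller–Hinton agar against clinically isolated penicillin-intermediate-resistant S. pneumoniae.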

Staphylococcus aureus [5] = test: Antibacterial activity against methicillin-susceptible Staphylococcus aureus isolate 2 by agar dilution method
In short: (§4)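 MIC determined by agar dilution on Mueller–Hinton agar against clinically isolated methicillin-susceptible S. aureus.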

Staphylococcus aureus [6] = test: Antibacterial activity against methicillin-resistant Staphylococcus aureus 2 by agar dilution method
In short: (§5)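 MIC determined by agar dilution on Mueller–Hinton agar against clinical strains of methicillin-resistant S. aureus.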

Staphylococcus aureus [7] = test: Antibacterial activity against methicillin-susceptible Staphylococcus aureus isolate 3 by agar dilution method; in short: as §4
Staphylococcus aureus [8] = test: Antibacterial activity against methicillin-resistant Staphylococcus aureus 3 by agar dilution method; in short: as §5
Staphylococcus aureus [9] = test: Antibacterial activity against methicillin-resistant Staphylococcus aureus 1 by agar dilution method; in short: as §5
Streptococcus pneumoniae [10] = test: Antibacterial activity against Streptococcus pneumoniae ATCC 49619 by agar dilution method; conditions: ATCC49619; in short: as §2
Streptococcus pneumoniae [11] = test: Antibacterial activity against penicillin intermediate-resistant Streptococcus pneumoniae isolate I1 by agar dilution method; in short: as §3
Streptococcus pneumoniae [12] = test: Antibacterial activity against penicillin-susceptible Streptococcus pneumoniae isolate S1 by agar dilution method; in short: as §1
Streptococcus pyogenes [13] = test: Antibacterial activity against Streptococcus pyogenes isolate 1 by agar dilution method; in short: as §1
Streptococcus pneumoniae [14] = test: Antibacterial activity against penicillin-susceptible Streptococcus pneumoniae isolate S2 by agar dilution method; in short: as §1
Streptococcus pneumoniae [15] = test: Antibacterial activity against penicillin intermediate-resistant Streptococcus pneumoniae isolate I2 by agar dilution method; in short: as §3
Streptococcus pyogenes [16] = test: Antibacterial activity against Streptococcus pyogenes isolate 2 by agar dilution method; in short: as §1
Staphylococcus aureus [17] = test: Antibacterial activity against methicillin-susceptible Staphylococcus aureus isolate 1 by agar dilution method; in short: as §4

Row | SMILES | MIC (Streptococcus pyogenes [1]) | MIC (Streptococcus pyogenes [2]) | MIC (Staphylococcus aureus [3]) | MIC (Streptococcus pneumoniae [4]) | MIC (Staphylococcus aureus [5]) | MIC (Staphylococcus aureus [6]) | MIC (Staphylococcus aureus [7]) | MIC (Staphylococcus aureus [8]) | MIC (Staphylococcus aureus [9]) | MIC (Streptococcus pneumoniae [10]) | MIC (Streptococcus pneumoniae [11]) | MIC (Streptococcus pneumoniae [12]) | MIC (Streptococcus pyogenes [13]) | MIC (Streptococcus pneumoniae [14]) | MIC (Streptococcus pneumoniae [15]) | MIC (Streptococcus pyogenes [16]) | MIC (Staphylococcus aureus [17])
1 | CC[C@H]1OC(=O)[C@H](C)C(=O)[C@H](C)[C@@H](O[C@@H]2O[C@H](C)C[C@H](N(C)C)[C@H]2O)[C@](C)(OC)C[C@@H](C)/C(=N\OC/C=C/c2cccc(OC)c2)[C@H](C)[C@@H](O)[C@]1(C)O | 1 µg/mL (≈ 1.34 µM) | 1 µg/mL (≈ 1.34 µM) | 2 µg/mL (≈ 2.67 µM) | 64 µg/mL (≈ 85.5 µM) | 2 µg/mL (≈ 2.67 µM) | 128 µg/mL (≈ 171 µM) | 2 µg/mL (≈ 2.67 µM) | 2 µg/mL (≈ 2.67 µM) | 128 µg/mL (≈ 171 µM) | 1 µg/mL (≈ 1.34 µM) | 64 µg/mL (≈ 85.5 µM) | 0.25 µg/mL (≈ 0.334 µM) | 0.25 µg/mL (≈ 0.334 µM) | 0.25 µg/mL (≈ 0.334 µM) | 1 µg/mL (≈ 1.34 µM) | 1 µg/mL (≈ 1.34 µM) | 2 µg/mL (≈ 2.67 µM)
2 | CC[C@H]1OC(=O)[C@H](C)C(=O)[C@H](C)[C@@H](O[C@@H]2O[C@H](C)C[C@H](N(C)C)[C@H]2O)[C@](C)(OC)C[C@@H](C)/C(=N\OC/C=C/c2ccc(OC)c(OC)c2)[C@H](C)[C@@H](O)[C@]1(C)O | 0.25 µg/mL (≈ 0.321 µM) | 0.25 µg/mL (≈ 0.321 µM) | 1 µg/mL (≈ 1.28 µM) | 0.5 µg/mL (≈ 0.642 µM) | 1 µg/mL (≈ 1.28 µM) | 128 µg/mL (≈ 164 µM) | 1 µg/mL (≈ 1.28 µM) | 1 µg/mL (≈ 1.28 µM) | 128 µg/mL (≈ 164 µM) | 0.25 µg/mL (≈ 0.321 µM) | 32 µg/mL (≈ 41.1 µM) | 0.06 µg/mL (≈ 0.077 µM) | 0.06 µg/mL (≈ 0.077 µM) | 0.06 µg/mL (≈ 0.077 µM) | 0.5 µg/mL (≈ 0.642 µM) | 0.25 µg/mL (≈ 0.321 µM) | 0.5 µg/mL (≈ 0.642 µM)
3 | CC[C@H]1OC(=O)[C@H](C)C(=O)[C@H](C)[C@@H](O[C@@H]2O[C@H](C)C[C@H](N(C)C)[C@H]2O)[C@](C)(OC)C[C@@H](C)/C(=N\OC/C=C/c2cccnc2)[C@H](C)[C@@H](O)[C@]1(C)O | 0.25 µg/mL (≈ 0.347 µM) | 0.06 µg/mL (≈ 0.0833 µM) | 0.5 µg/mL (≈ 0.695 µM) | 0.06 µg/mL (≈ 0.0833 µM) | 0.25 µg/mL (≈ 0.347 µM) | 128 µg/mL (≈ 178 µM) | 0.25 µg/mL (≈ 0.347 µM) | 0.5 µg/mL (≈ 0.695 µM) | 128 µg/mL (≈ 178 µM) | 0.125 µg/mL (≈ 0.174 µM) | 64 µg/mL (≈ 88.9 µM) | 0.06 µg/mL (≈ 0.0833 µM) | 0.06 µg/mL (≈ 0.0833 µM) | 0.06 µg/mL (≈ 0.0833 µM) | 0.25 µg/mL (≈ 0.347 µM) | 0.06 µg/mL (≈ 0.0833 µM) | 0.25 µg/mL (≈ 0.347 µM)
4 | CC[C@H]1OC(=O)[C@H](C)C(=O)[C@H](C)[C@@H](O[C@@H]2O[C@H](C)C[C@H](N(C)C)[C@H]2O)[C@](C)(OC)C[C@@H](C)/C(=N\OC/C=C/c2cncc3ccccc23)[C@H](C)[C@@H](O)[C@]1(C)O | 0.25 µg/mL (≈ 0.325 µM) | 0.25 µg/mL (≈ 0.325 µM) | 1 µg/mL (≈ 1.3 µM) | 1 µg/mL (≈ 1.3 µM) | 0.5 µg/mL (≈ 0.649 µM) | 128 µg/mL (≈ 166 µM) | 0.5 µg/mL (≈ 0.649 µM) | 0.5 µg/mL (≈ 0.649 µM) | 128 µg/mL (≈ 166 µM) | 0.25 µg/mL (≈ 0.325 µM) | 32 µg/mL (≈ 41.6 µM) | 0.25 µg/mL (≈ 0.325 µM) | 0.06 µg/mL (≈ 0.0779 µM) | 0.25 µg/mL (≈ 0.325 µM) | 0.5 µg/mL (≈ 0.649 µM) | 0.25 µg/mL (≈ 0.325 µM) | 1 µg/mL (≈ 1.3 µM)
5 | CC[C@H]1OC(=O)[C@H](C)C(=O)[C@H](C)[C@@H](O[C@@H]2O[C@H](C)C[C@H](N(C)C)[C@H]2O)[C@](C)(OC)C[C@@H](C)/C(=N\OC/C=C/c2cncnc2)[C@H](C)[C@@H](O)[C@]1(C)O | 0.25 µg/mL (≈ 0.347 µM) | 0.25 µg/mL (≈ 0.347 µM) | 0.5 µg/mL (≈ 0.694 µM) | 1 µg/mL (≈ 1.39 µM) | 0.5 µg/mL (≈ 0.694 µM) | 128 µg/mL (≈ 178 µM) | 0.5 µg/mL (≈ 0.694 µM) | 0.5 µg/mL (≈ 0.694 µM) | 128 µg/mL (≈ 178 µM) | 0.25 µg/mL (≈ 0.347 µM) | 128 µg/mL (≈ 178 µM) | 0.125 µg/mL (≈ 0.173 µM) | 0.06 µg/mL (≈ 0.0832 µM) | 0.125 µg/mL (≈ 0.173 µM) | 0.5 µg/mL (≈ 0.694 µM) | 0.25 µg/mL (≈ 0.347 µM) | 0.5 µg/mL (≈ 0.694 µM)
6 | CC[C@H]1OC(=O)[C@H](C)C(=O)[C@H](C)[C@@H](O[C@@H]2O[C@H](C)C[C@H](N(C)C)[C@H]2O)[C@](C)(OC)C[C@@H](C)/C(=N\OC/C=C/c2ccc(OC)cc2)[C@H](C)[C@@H](O)[C@]1(C)O | 0.5 µg/mL (≈ 0.668 µM) | 0.5 µg/mL (≈ 0.668 µM) | 2 µg/mL (≈ 2.67 µM) | 0.5 µg/mL (≈ 0.668 µM) | 1 µg/mL (≈ 1.34 µM) | 126 µg/mL (≈ 168 µM) | 1 µg/mL (≈ 1.34 µM) | 2 µg/mL (≈ 2.67 µM) | 128 µg/mL (≈ 171 µM) | 0.5 µg/mL (≈ 0.668 µM) | 64 µg/mL (≈ 85.5 µM) | 0.25 µg/mL (≈ 0.334 µM) | 0.25 µg/mL (≈ 0.334 µM) | 0.25 µg/mL (≈ 0.334 µM) | 0.5 µg/mL (≈ 0.668 µM) | 0.5 µg/mL (≈ 0.668 µM) | 2 µg/mL (≈ 2.67 µM)

— ChEMBL document CHEMBL1156205, “Synthesis and antibacterial activity of new 9-O-arylpropenyloxime ketolides” (2010)
